OXTR agonist: human OXTR agonism; P30559; CHO-OTR cells, Fluo-8 calcium fluorescence; normalized: DMSO 0%, oxytocin 100%; activation, % at 3 µM; hit rate 0.32% among 320,000; AID 2435;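 active means activation above the mean of all tested compounds plus 3 SD, cutoff set per screening run, cut at about 20% in these data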;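 further: peak over basal fluorescence ratio from a 100 s FLIPR kinetic read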
TRPML3 ag: agonists of human TRPML3 channel; HEK293 TRPML3-YFP, Fluo-8 calcium fluorescence; 100% = the carbachol control signal; hit rate 0.29% among 220,000; activation, % at 3 µM;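 active means activation above its plate's cutoff, the mean activation of the plate's test wells plus 3 SD, cut at about 12% in these data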;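 further: 0% = DMSO only wells and 100% = carbachol wells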
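Test system: HEK293 cells stably carrying human TRPML3-YFP; Doses: single dose, 3 µM final nominal compound, 0.3% DMSO final; Schedule: dye loading 1 h 37 °C then 30 min ambient, 125 s read; Technique: Fluo-8 calcium fluorescence; Benchmarks: high control carbachol 87 µM, low control DMSO.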
OXTR potentiate: human OXTR potentiation; P30559; CHO-OTR cells, Fluo-8 calcium fluorescence, potentiator mode; 0% = oxytocin EC15, 100% = EC100; activation, % at 3 µM; hit rate 0.061% among 320,000; AID 2445;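 active means activation above that plate's cutoff, the mean activation of tested compounds plus 3 SD, cut at about 6.6% in these data, passing the limit was not always enough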;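 further: 100% uses oxytocin at 75 nM as the full agonist control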
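System: human OTR in CHO cells / Also added: sub-maximal oxytocin, roughly EC15 / Control set: EC15 oxytocin low, 75 nM oxytocin high / Schedule: 6 min compound pre-incubation at room temperature, 100 s kinetic read / Compound: single-point 3.0 µM / Replication: singlicate / Technique: Fluo-8 calcium dye fluorescence / Read-out basis: % activation of max/min ratio relative to oxytocin controls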
V1R ag counter: counter-screen for oxytocin receptor agonists: human V1a receptor agonists; activation, % at 3 µM; P37288; CHO-V1R cells, Fluo-8 calcium fluorescence, agonist mode; 0% DMSO, 100% 3 nM vasopressin; hit rate 0.25% among 320,000;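 active means activation above the mean activation of all tested compounds plus 3 SD, per screening run, cut at about 20% in these data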;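 further: signal is peak over basal fluorescence ratio across a 100 second FLIPR read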
Target sequence (P37288 whole entry, looked up): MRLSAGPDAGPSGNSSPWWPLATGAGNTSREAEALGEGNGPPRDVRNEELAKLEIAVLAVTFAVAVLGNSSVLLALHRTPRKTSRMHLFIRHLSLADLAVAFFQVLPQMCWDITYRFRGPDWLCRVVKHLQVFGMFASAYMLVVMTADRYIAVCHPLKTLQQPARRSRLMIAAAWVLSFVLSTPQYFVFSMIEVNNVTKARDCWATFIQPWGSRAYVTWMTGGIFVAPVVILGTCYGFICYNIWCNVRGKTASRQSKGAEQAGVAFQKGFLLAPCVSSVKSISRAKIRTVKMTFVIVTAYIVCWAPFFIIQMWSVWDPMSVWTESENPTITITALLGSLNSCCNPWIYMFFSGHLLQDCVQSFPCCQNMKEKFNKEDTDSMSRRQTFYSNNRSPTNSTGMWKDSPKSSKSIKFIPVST
TRPN1 ag: zebrafish TRPN1 (NompC) channel agonism; HEK293 zebrafish TRPN1-YFP, Fluo-8 calcium fluorescence; 100% = response to 87 µM carbachol; activation, % at 3 µM; hit rate 0.18% among 220,000;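 active means activation above its plate's cutoff, the mean activation of test wells on that plate plus 3 SD, cut at about 19% in these data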;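 further: 0% = DMSO alone and 100% = 87 µM carbachol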
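Material: zebrafish TRPN1-YFP in HEK293 cells; Doses: single test compound dose, 3 µM nominal, 0.3% DMSO; Timing: dye loading 1 h at 37 °C, then 30 min room temperature; Technique: intracellular calcium fluorescence with Fluo-8; Benchmarks: high carbachol 87 µM, low DMSO alone.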
TRPN1 ag 2: zebrafish TRPN1 agonism as TRPML3 agonist counter-screen | shares compounds with TRPML3 ag | HEK293 zebrafish TRPN1-YFP, Fluo-8 calcium fluorescence; scaled: carbachol wells 100%, DMSO wells 0% | activation, % at 3 µM | hit rate 10% among 310 | AID 1525;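 active means mean activation over replicates above a set limit taken from the earlier TRPN1 channel primary screen, cut at about 19% in these data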;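 further: 100% = carbachol and 0% = 0.3% DMSO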
TRPML3 confirm: confirmation of human TRPML3 channel agonists; shares compounds with TRPML3 ag; HEK293 TRPML3-YFP, Fluo-8 calcium fluorescence; 100% set by carbachol, 0% by DMSO; activation, % at 3 µM; hit rate 80% among 310; AID 1526;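 active means activation above a set limit derived from the earlier primary screen, cut at about 12% in these data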
OXTR ag confirm: human OXTR agonism, confirmation | hit rate 20% among 390 | CHO-OTR cells, Fluo-8 calcium fluorescence, agonist | shares compounds with OXTR agonist | AID 434963 | activation, % at 3 µM;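 active means mean activation above about 20% derived from the earlier single-dose screen, limit read from the data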;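 further: peak over minimum fluorescence ratio per well during a 100 second FLIPR read; 0% = DMSO alone and 100% = oxytocin high control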
V1R ag counter 3x: activates V1a receptor in oxytocin agonist counter-screen; activation, % at 3 µM; CHO-V1R cells, Fluo-8 calcium fluorescence; hit rate 10% among 390; shares compounds with OXTR agonist; AID 434991;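 active means mean activation over triplicate exceeds the hit threshold set in the earlier primary screen, cut at about 20% in these data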;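 further: peak over basal fluorescence ratio within a 100 second read; 0% = DMSO alone and 100% = 3 nM vasopressin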
OXTR pot confirm: human OXTR potentiation, confirmation | shares compounds with OXTR potentiate | CHO-OTR cells, Fluo-8 calcium fluorescence; scaled from low-dose to maximal oxytocin | activation, % at 3 µM | 180 tested, under 10 active | AID 434985;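 active means mean percent activation over triplicates above a cutoff set from solvent-only control plates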;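 further: compounds tested in the presence of an EC15 dose of oxytocin; 0% = EC15 oxytocin with DMSO and 100% = EC100 oxytocin with DMSO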
V1aR agonist cf: confirmation of human vasopressin V1a receptor agonists. shares compounds with V1R ag counter. CHO-V1R cells, Fluo-8 calcium fluorescence, agonist. activation, % at 3 µM. hit rate 20% among 180;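 active means average activation exceeds primary screen hit cutoff, cut at about 21% in these data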;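 further: peak over basal fluorescence ratio during a 100 s FLIPR read; 0% = DMSO only wells and 100% = 3 nM vasopressin wells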
OXTR counter: counter-screen for V1a receptor agonists: oxytocin receptor agonists. shares compounds with V1R ag counter. CHO-OTR cells, Fluo-8 calcium fluorescence, agonist. activation, % at 3 µM. hit rate 10% among 180. AID 434969;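 active means mean activation over three repeats above the cutoff from the earlier oxytocin receptor agonist screen, cut at about 20% in these data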;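 further: peak over minimum fluorescence ratio within a 100 second FLIPR read; 0% = DMSO only wells and 100% = oxytocin high control wells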
An asterisk follows results filed as active; x = not tested or not shown. Shown are actives, neighbours in structure and some others; about 0.58% of the full set was active somewhere.

SMILES	OXTR agonist	TRPML3 ag	OXTR potentiate	V1R ag counter	TRPN1 ag	others
COc1ccc(CN2C(=O)NC(=O)/C(=C/c3cc(OC)c(OC)c(OC)c3)C2=O)cc1	1.0	0.8	-4.6	-0.2	1.5
COC(=O)C1=CCCN(C)C1	0.5	19.8*	-3.3	0.8	5.9	TRPN1 ag 2=11.6;TRPML3 confirm=45.8*
COC(=O)C1=C(c2cc3ccccc3o2)C[C@@H]2CC[C@H]1N2C(=O)N1CCC(C)CC1	-2.3	x	-6.6	-1.0	x
CCN1C[C@@]2(COC)C3[C@@H](OC)[C@H]4[C@@H]1[C@@]3(C1C[C@H]3[C@H](O)C1[C@]4(O)C[C@H]3OC)[C@@H](OC)C[C@H]2O (stereo partly specified)	-0.1	x	5.3	-0.1	x
COc1ccc(CN2C(=O)NC(=O)/C(=C/c3ccoc3)C2=O)cc1	16.9	11.3	-22.3	33.4*	18.0	V1aR agonist cf=0.7;OXTR counter=0.9
CC1(C)CN=C(Nc2ccc(F)c(Cl)c2)S1	16.4	0.4	-13.8	27.0*	0.1
O=C1NC(=O)C(=C/C=C/c2coc3ccc(Br)cc3c2=O)C(=O)N1	39.6*	5.6	-22.8	17.2	11.0
CCCCOC(=O)c1ccccc1C(=O)OCc1ccccc1	-1.9	x	-1.5	-1.3	x
C/C=C(\C)C(=O)OC1C(C)=C2C(C1OC(=O)CCCCC)C(C)(OC(C)=O)CC(OC(=O)CCC)C1(O)C2OC(=O)C1(C)O (stereo unspecified)	62.3*	x	-11.1	65.2*	x
CCN1C[C@]2(COC)CC[C@H](OC)[C@@]34C1[C@]1(OCO[C@@]15C[C@H](OC)[C@H]1C[C@@H]3[C@@H]5[C@H]1OC)[C@@H](O)[C@H]24	0.5	x	0.1	1.1	x
C[N+](C)(C)CC(=O)O	1.6	x	0.7	1.1	x
COc1cc(CNCCc2c[nH]c3ccccc23)cc(OC)c1	11.6	x	-21.1	8.8	x
O=[N+]([O-])c1ccc(NCc2ccc(Cl)cc2)c2ccncc12	2.0	x	0.2	4.1	x
O=C(CCc1nnc2ccc(NCc3ccc(F)cc3)nn12)N1CCC2(CC1)OCCO2	0.3	x	-7.8	0.4	x
O=[N+]([O-])NC1=NCCN1Cc1ccc(Cl)nc1	-0.6	x	-9.2	0.2	x
CC1(C)CN(S(=O)(=O)OCC(Cl)(Cl)Cl)C(=O)N1	0.7	x	-7.4	0.7	x
Nc1ccc2ccc3cccc[n+]3c2c1	38.2*	x	-16.2	92.4*	x
O=[N+]([O-])c1ccc(NCc2ccccc2)c2nonc12	692.8*	215.7*	-17.2	691.5*	332.1*
CC1(C)CN=C(Nc2ccc(F)c(F)c2)S1	4.8	0.4	-7.6	13.1	0.5
Cc1cccc(-n2c(O)c(/C=C/C=Nc3ccccc3)c(=O)[nH]c2=O)c1	23.3*	7.4	-7.5	11.8	7.1	OXTR ag confirm=25.6*;V1R ag counter 3x=35.4*
C=CCn1c(O)c(C(CC)=Nc2cccc(C(=O)O)c2)c(=O)[nH]c1=O	1.1	0.4	-6.0	22.1*	1.0	V1aR agonist cf=-0.1;OXTR counter=-0.6
CC(C(=O)Nc1ccc(Br)cc1C(=O)c1ccccc1)N1CCCCC1 (stereo unspecified)	-2.0	-0.8	11.9*	-1.2	-1.2
CN1C(=O)C(=Cc2sc(=O)n(-c3ccccc3)c2N2CCCCC2)C(=O)N(C)C1=O	x	9.1	x	x	29.1*
COc1ccc(CNCCc2c(C)[nH]c3ccc(OC(F)(F)F)cc23)c(OC)c1	40.6*	x	-23.3	41.0*	x
Cn1c(O)c(C=Nc2ccc(Br)cc2)c(=O)n(C)c1=O	-0.1	x	7.5	1.1	x
SMILES	OXTR agonist	TRPML3 ag	OXTR potentiate	V1R ag counter	TRPN1 ag	others
Cc1cc2c(C(F)(F)F)cc(=O)oc2c2c1NCCC2	4.5	1.9	-1.0	8.8	2.3
COP(=O)(/C=C(\Cl)c1ccccc1)/C=C(\Cl)c1ccccc1	-1.7	x	-13.3	-1.1	x
O=c1cc(C(F)(F)F)c2cc3c4c(c2o1)CCCN4CCC3	168.9*	7.9	-18.0	152.2*	11.1
O=[N+]([O-])c1ccc(N2CCCCCC2)c2nonc12	412.8*	x	-26.5	534.2*	x
CN1/C(=C\C=C2C(=O)NC(=S)NC2=O)C(C)(C)c2ccccc21	x	31.5*	x	x	57.4*
CCOc1ccc(-n2c(O)c(C=NCCN(CC)CC)c(=O)[nH]c2=O)cc1	2.9	1.2	13.2*	0.4	-1.4	OXTR pot confirm=-6.5
Cn1c(O)c(/C=C/C=Nc2ccccc2)c(=O)n(C)c1=S	93.0*	5.6	-18.8	47.4*	4.7
COC(=O)C1=C(c2ccc(F)cc2F)C[C@@H]2CC[C@H]1N2C(=O)N1CCCCC1	-0.9	x	-4.2	-0.6	x
COc1ccc(C(C)=O)cc1Cc1c(O)[nH]c(=S)[nH]c1=O	1.1	x	0.1	-0.4	x
COc1ccc2[nH]c(C)c(CCNCc3cc(OC)c(OC)c(OC)c3)c2c1	1.4	0.7	-20.9	-0.1	-1.0
O=C1NC(=O)C(=Cc2csc3ccccc23)C(=O)N1	24.0*	-0.1	-16.3	0.6	2.3

Screening results deposited in PubChem by The Scripps Research Institute Molecular Screening Center.
